Source: ChEMBL document CHEMBL4706672 (J Med Chem, 2021)
The source made the active and inactive calls. No cut-off for these calls is given here.

Legend:
[1] = target: Signal transducer and activator of transcription 3 (Homo sapiens) (UniProt P40763); experiment: Inhibition of STAT3 phosphorylation in human MIA PaCa-2 cells at 0.5 to 1 uM after 16 hrs by western blot analysis; type: cell-based; conditions: dose 0.5-1 µM
Outline: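 Cells were seeded in 6-well plates (BxPC-3 500 × 10^3, MIA PaCa-2 200 × 10^3 cells/well) and exposed to compound for 16 h. Lysis was at 4 °C by sonication in Tris/NaCl/Triton/SDS buffer, pH 7.4, with protease and phosphatase inhibitors. Lysates were run on SDS-PAGE, transferred to PVDF and probed for STAT3, pSTAT3 and NQO1 with GAPDH as loading control. Immunoblots were imaged on an Odyssey system.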

[2] = tested on: BXPC-3; experiment: Reduction in NQO1 expression in human BxPC-3 cells at 2 to 6 uM incubated for 12 hrs in presence of proteasome inhibitor MG132 by western blot analysis; type: functional, cell-based; conditions: dose 2-6 µM
Outline: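 Immunoblot of BxPC-3 cells given a 2 h pretreatment with MG132 at 10 μM, then test agent for 12 h. Cell lysis, BCA assay, SDS-PAGE/PVDF, probed for STAT3, pSTAT3 and NQO1 with GAPDH as reference.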

[3] = target: Protein cereblon/E3 ubiquitin-protein ligase DTX3L (Homo sapiens) (UniProt Q96SW2+Q8TDB6); experiment: Protac activity at CRBN/DTX3L in human BxPC-3 cells assessed as DTX3L degradation incubated for 16 hrs by proteomic analysis; type: cell-based
Outline: (§1)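 TMT 10plex proteomics. […] Samples (75 μg) were reduced with DTT, alkylated with 2-chloroacetamide, acetone-precipitated, trypsin-digested overnight at 37 °C and TMT-labeled for LC-MS/MS relative quantitation.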

[4] = target: Protein cereblon/Signal transducer and activator of transcription 2 (Homo sapiens) (UniProt Q96SW2+P52630); experiment: Protac activity at CRBN/STAT2 in human BxPC-3 cells assessed as STAT2 degradation incubated for 16 hrs by proteomic analysis; type: cell-based; outline: as §1
[5] = target: Protein cereblon/Kunitz-type protease inhibitor 1 (Homo sapiens) (UniProt Q96SW2+O43278); experiment: Protac activity at CRBN/SPINT1 in human BxPC-3 cells assessed as SPINT1 degradation incubated for 16 hrs by proteomic analysis; type: cell-based; outline: as §1
[6] = target: Protein cereblon/Endothelial differentiation-related factor 1 (Homo sapiens) (UniProt Q96SW2+O60869); experiment: Protac activity at CRBN/EDF1 in human BxPC-3 cells assessed as EDF1 degradation incubated for 16 hrs by proteomic analysis; type: cell-based; outline: as §1
[7] = target: Protein cereblon/Protein LTV1 homolog (Homo sapiens) (UniProt Q96SW2+Q96GA3); experiment: Protac activity at CRBN/LTV1 in human BxPC-3 cells assessed as LTV1 degradation incubated for 16 hrs by proteomic analysis; type: cell-based; outline: as §1
[8] = target: Protein cereblon/Laminin subunit beta-1 (Homo sapiens) (UniProt P07942+Q96SW2); experiment: Protac activity at CRBN/LAMB1 in human BxPC-3 cells assessed as LAMB1 degradation incubated for 16 hrs by proteomic analysis; type: cell-based; outline: as §1
[9] = target: Protein cereblon/Ubiquitin-conjugating enzyme E2 T (Homo sapiens) (UniProt Q96SW2+Q9NPD8); experiment: Protac activity at CRBN/UBE2T in human BxPC-3 cells assessed as UBE2T degradation incubated for 16 hrs by proteomic analysis; type: cell-based
Outline: (§2)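 BxPC-3 cells exposed 16 h in triplicate (control, PROTAC) or duplicate (other arms); lysed in RIPA at 4 °C, 75 μg protein per sample. Reduced with DTT (1 h, 55 °C), alkylated with 2-chloroacetamide, acetone-precipitated, trypsin-digested overnight at 37 °C, TMT 10plex labelled, relative quantitation by LC-tandem MS.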

[10] = target: Protein cereblon/Procollagen-lysine,2-oxoglutarate 5-dioxygenase 2 (Homo sapiens) (UniProt Q96SW2+O00469); experiment: Protac activity at CRBN/PLOD2 in human BxPC-3 cells assessed as PLOD2 degradation incubated for 16 hrs by proteomic analysis; type: cell-based; outline: as §1
[11] = target: Protein cereblon/Methylated-DNA--protein-cysteine methyltransferase (Homo sapiens) (UniProt P16455+Q96SW2); experiment: Protac activity at CRBN/MGMT in human BxPC-3 cells assessed as MGMT degradation incubated for 16 hrs by proteomic analysis; type: cell-based; outline: as §1
[12] = target: T1, Protein cereblon/E3 ubiquitin-protein ligase ZFP91 (Homo sapiens, UniProt Q96SW2+Q96JP5); experiment: Protac activity at CRBN/ZFP91 in human BxPC-3 cells assessed as ZFP91 degradation incubated for 16 hrs by proteomic analysis; type: cell-based; outline: as §2
[13] = target: Protein cereblon/Small EDRK-rich factor 2 (Homo sapiens) (UniProt Q96SW2+P84101); experiment: Protac activity at CRBN/SERF2 in human BxPC-3 cells assessed as SERF2 degradation incubated for 16 hrs by proteomic analysis; type: cell-based; outline: as §1
[14] = target: Protein cereblon/DNA polymerase delta subunit 4 (Homo sapiens) (UniProt Q9HCU8+Q96SW2); experiment: Protac activity at CRBN/POLD4 in human BxPC-3 cells assessed as POLD4 degradation incubated for 16 hrs by proteomic analysis; type: cell-based; outline: as §1
[15] = target: Protein cereblon/Histone-lysine N-methyltransferase PRDM16 (Homo sapiens) (UniProt Q96SW2+Q9HAZ2); experiment: Protac activity at CRBN/PRDM16 in human BxPC-3 cells assessed as PRDM16 degradation incubated for 16 hrs by proteomic analysis; type: cell-based; outline: as §1
[16] = target: Protein cereblon/Ubiquitin carboxyl-terminal hydrolase 8 (Homo sapiens) (UniProt P40818+Q96SW2); experiment: Protac activity at CRBN/USP8 in human BxPC-3 cells assessed as USP8 degradation incubated for 16 hrs by proteomic analysis; type: cell-based; outline: as §2
[17] = Upregulation of SYNC protein levels in human BxPC-3 cells incubated for 16 hrs by proteomic analysis; type: functional; outline: as §2
[18] = Upregulation of ZNF430 protein levels human BxPC-3 cells incubated for 16 hrs by proteomic analysis; type: functional
Outline: (§3)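 BxPC-3 cells exposed to compound (2 μM) or DMSO control for 16 h, then lysed in RIPA buffer at 4 °C. Protein quantified by BCA; 75 μg per sample. TMT 10plex labeling: DTT reduction (1 h, 55 °C), 2-chloroacetamide alkylation (30 min, RT), acetone precipitation, overnight trypsin digestion at 37 °C, then LC-tandem MS relative quantitation. Control and treated samples run in triplicate.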

[19] = Upregulation of RhoB protein levels in human BxPC-3 cells incubated for 16 hrs by proteomic analysis; type: functional; outline: as §2
[20] = Upregulation of MPV17 protein levels in human BxPC-3 cells incubated for 16 hrs by proteomic analysis; type: functional; outline: as §2
[21] = Upregulation of EPHB3 protein levels in human BxPC-3 cells incubated for 16 hrs by proteomic analysis; type: functional; outline: as §2
[22] = Upregulation of ceramide glucosyltransferase protein levels in human BxPC-3 cells incubated for 16 hrs by proteomic analysis; type: functional; outline: as §3
[23] = target: T1, Protein cereblon/E3 ubiquitin-protein ligase ZFP91; experiment: Protac activity at CRBN/ZFP91 in human BxPC-3 cells assessed as alteration of ZF91 protein levels at 0.5 uM incubated for 16 hrs in presence of NQO1 inhibitor dicoumarol; type: cell-based
Outline: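 BxPC-3 cells treated 16 h with or without dicoumarol; carfilzomib added 1 h before treatments. ZFP91 immunoblotted against GAPDH.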

T1 sequence (Q96JP5 2-570 partner limits assumed): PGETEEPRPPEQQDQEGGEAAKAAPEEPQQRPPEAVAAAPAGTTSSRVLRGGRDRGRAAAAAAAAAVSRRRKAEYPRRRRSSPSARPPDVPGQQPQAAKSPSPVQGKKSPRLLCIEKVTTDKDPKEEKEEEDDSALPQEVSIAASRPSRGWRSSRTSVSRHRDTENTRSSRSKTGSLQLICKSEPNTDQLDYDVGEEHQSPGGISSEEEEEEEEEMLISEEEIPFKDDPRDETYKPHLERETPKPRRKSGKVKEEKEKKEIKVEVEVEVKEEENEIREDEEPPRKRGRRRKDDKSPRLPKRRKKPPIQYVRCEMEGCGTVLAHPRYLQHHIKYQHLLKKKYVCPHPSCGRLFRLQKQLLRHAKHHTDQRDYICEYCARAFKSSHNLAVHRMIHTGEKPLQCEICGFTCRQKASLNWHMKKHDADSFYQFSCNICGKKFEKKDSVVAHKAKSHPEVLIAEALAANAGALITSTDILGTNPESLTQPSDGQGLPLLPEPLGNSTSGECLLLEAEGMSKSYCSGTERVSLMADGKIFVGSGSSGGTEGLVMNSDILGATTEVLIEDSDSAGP
T1 sequence (Q96SW2 whole entry): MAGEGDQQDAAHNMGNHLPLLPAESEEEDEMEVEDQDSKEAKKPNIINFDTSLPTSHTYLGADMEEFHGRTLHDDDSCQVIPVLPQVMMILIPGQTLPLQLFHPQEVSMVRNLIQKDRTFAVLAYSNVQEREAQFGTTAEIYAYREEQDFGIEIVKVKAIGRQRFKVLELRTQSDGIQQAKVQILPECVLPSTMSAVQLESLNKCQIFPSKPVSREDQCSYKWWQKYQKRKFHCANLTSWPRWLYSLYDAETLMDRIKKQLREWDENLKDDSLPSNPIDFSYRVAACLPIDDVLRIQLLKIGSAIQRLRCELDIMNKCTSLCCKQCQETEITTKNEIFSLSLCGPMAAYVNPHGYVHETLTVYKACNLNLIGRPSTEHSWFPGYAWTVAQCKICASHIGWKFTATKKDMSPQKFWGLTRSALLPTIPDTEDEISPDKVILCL
Protein cereblon/Small EDRK-rich factor 2 (Homo sapiens), sequence (P84101 whole entry, looked up): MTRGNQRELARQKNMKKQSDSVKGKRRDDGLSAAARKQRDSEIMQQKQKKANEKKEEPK
Protein cereblon/Small EDRK-rich factor 2 (Homo sapiens), sequence (Q96SW2 whole entry, looked up): as the sequence (Q96SW2 whole entry) above
Protein cereblon/Procollagen-lysine,2-oxoglutarate 5-dioxygenase 2 (Homo sapiens), sequence (O00469 whole entry, looked up): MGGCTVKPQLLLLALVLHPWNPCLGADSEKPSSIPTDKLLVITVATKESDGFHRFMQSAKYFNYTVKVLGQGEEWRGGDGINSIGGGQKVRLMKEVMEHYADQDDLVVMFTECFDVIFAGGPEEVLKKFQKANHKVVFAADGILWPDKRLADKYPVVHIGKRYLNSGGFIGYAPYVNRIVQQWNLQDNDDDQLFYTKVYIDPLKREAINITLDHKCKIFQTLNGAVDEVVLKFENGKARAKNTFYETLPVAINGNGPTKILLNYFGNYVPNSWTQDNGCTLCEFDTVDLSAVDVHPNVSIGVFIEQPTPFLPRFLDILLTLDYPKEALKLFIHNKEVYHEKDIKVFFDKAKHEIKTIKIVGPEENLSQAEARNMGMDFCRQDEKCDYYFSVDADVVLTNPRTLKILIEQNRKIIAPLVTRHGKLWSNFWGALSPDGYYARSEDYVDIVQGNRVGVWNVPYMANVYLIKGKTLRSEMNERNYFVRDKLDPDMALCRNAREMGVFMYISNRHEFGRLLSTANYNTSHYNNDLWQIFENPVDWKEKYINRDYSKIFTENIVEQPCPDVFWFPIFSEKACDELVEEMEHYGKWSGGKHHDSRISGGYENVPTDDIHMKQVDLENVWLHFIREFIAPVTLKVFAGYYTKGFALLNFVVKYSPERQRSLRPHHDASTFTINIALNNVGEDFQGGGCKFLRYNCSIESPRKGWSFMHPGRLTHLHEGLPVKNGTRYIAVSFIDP
Protein cereblon/Procollagen-lysine,2-oxoglutarate 5-dioxygenase 2 (Homo sapiens), sequence (Q96SW2 whole entry, looked up): as the sequence (Q96SW2 whole entry) above
Signal transducer and activator of transcription 3 (Homo sapiens), sequence (P40763 whole entry): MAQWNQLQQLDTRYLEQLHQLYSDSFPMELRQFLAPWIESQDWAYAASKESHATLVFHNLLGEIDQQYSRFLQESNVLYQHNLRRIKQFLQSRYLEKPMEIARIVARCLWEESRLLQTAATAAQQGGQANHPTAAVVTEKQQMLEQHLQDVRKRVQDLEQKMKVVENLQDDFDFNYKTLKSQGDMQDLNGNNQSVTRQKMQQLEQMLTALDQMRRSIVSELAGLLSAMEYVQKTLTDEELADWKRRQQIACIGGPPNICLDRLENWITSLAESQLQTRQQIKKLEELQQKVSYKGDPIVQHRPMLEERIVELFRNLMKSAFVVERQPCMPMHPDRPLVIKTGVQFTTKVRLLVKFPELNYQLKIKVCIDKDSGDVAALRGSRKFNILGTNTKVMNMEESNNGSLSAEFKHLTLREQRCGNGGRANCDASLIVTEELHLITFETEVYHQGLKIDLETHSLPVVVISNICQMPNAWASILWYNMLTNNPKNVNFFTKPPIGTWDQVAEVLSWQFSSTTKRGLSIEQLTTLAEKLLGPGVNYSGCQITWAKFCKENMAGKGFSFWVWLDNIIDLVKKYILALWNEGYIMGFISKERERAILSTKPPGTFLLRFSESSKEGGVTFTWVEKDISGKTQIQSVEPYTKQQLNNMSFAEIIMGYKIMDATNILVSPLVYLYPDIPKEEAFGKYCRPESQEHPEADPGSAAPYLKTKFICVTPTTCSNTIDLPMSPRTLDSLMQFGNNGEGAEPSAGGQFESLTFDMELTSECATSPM
Protein cereblon/Ubiquitin-conjugating enzyme E2 T (Homo sapiens), sequence (Q96SW2 whole entry, looked up): as the sequence (Q96SW2 whole entry) above
Protein cereblon/Ubiquitin-conjugating enzyme E2 T (Homo sapiens), sequence (Q9NPD8 whole entry, looked up): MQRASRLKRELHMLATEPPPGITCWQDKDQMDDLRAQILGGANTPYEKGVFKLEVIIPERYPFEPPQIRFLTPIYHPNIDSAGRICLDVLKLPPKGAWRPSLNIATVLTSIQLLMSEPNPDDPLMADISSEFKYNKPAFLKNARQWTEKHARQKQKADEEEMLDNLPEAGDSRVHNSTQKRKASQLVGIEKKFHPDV
Protein cereblon/DNA polymerase delta subunit 4 (Homo sapiens), sequence (Q96SW2 whole entry, looked up): as the sequence (Q96SW2 whole entry) above
Protein cereblon/DNA polymerase delta subunit 4 (Homo sapiens), sequence (Q9HCU8 whole entry, looked up): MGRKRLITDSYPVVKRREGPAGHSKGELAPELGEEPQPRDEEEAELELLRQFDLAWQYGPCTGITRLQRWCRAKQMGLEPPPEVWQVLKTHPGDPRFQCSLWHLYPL

## O=C1CCC(N2C(=O)c3cccc(NCCCCCC4CCN(CCNC(=O)c5cc6c(o5)C(=O)c5ccccc5C6=O)CC4)c3C2=O)C(=O)N1 (stereo not drawn)
[1]
  inhibition: inactive
[2]
  Activity: Active
[3]
  log2FC: -0.96
[4]
  log2FC: -0.9
[5]
  log2FC: -0.85
[6]
  log2FC: -0.82
[7]
  log2FC: -0.69
[8]
  log2FC: -0.67
[9]
  log2FC: -0.66
[10]
  log2FC: -0.63
[11]
  log2FC: -0.63
[12]
  log2FC: -0.62
[13]
  log2FC: -0.61
[14]
  log2FC: -0.61
[15]
  log2FC: -0.6
[16]
  log2FC: -0.59
[17]
  log2FC: 1.04
[18]
  log2FC: 0.77
[19]
  log2FC: 0.73
[20]
  log2FC: 0.66
[21]
  log2FC: 0.65
[22]
  log2FC: 0.62
[23]
  Activity: inactive
